The source of these data is ChEMBL document CHEMBL3526142, “Biotransformation of a novel antimitotic agent, I-387, by mouse, rat, dog, monkey, and human liver microsomes and in vivo pharmacokinetics in mice” (Drug Metab Dispos, 2011).

Structures are written as SMILES.

Data set [1] relates to Liver microsome. The data set can be described thus: Drug level in human liver microsomes assessed as compound retention time treated with 0.5 uM I-387 after 2 hrs by LC-MS/MS analysis. The class given is ADME. The essentials:
(§1)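 Pooled liver microsomes (1 mg/ml protein) incubated with 0.5 µM substrate and 3 mM NADPH in 65 mM potassium phosphate, pH 7.4, 1% methanol, at 37°C for 2 h. Stopped with ice-cold acetonitrile containing internal standard, centrifuged. Supernatant analysed by LC-MS/MS on a C18 column, 15-min gradient, with product ion scans for metabolite identification.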

For data set [2], the system named is Liver. The data set can be described thus: Drug level in mouse liver microsomes assessed as compound retention time treated with 0.5 uM I-387 after 2 hrs by LC-MS/MS analysis. It counts as ADME. The essentials: as §1
The subject of data set [3] is Liver microsome. The experiment in a line: Drug level in rat liver microsomes assessed as compound retention time treated with 0.5 uM I-387 after 2 hrs by LC-MS/MS analysis. The class given is ADME. The essentials: as §1
In data set [4] the test system is Liver microsome. The experiment in a line: Drug level in dog liver microsomes assessed as compound retention time treated with 0.5 uM I-387 after 2 hrs by LC-MS/MS analysis. It counts as ADME, Canis lupus familiaris. The essentials: as §1
Data set [5] can be described thus: Drug level in monkey liver microsomes assessed as compound retention time treated with 0.5 uM I-387 after 2 hrs by LC-MS/MS analysis. The conditions noted are these: rhesus monkey. It counts as ADME, Macaca mulatta. The essentials: as §1
Data set [6] in a line: Retention time of the compound at 0.5 uM by LC-MS/MS analysis. It counts as physicochemical. The essentials: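 After a 2 h incubation at 37°C with liver microsomes (1 mg/ml protein, 3 mM NADPH, 0.5 μM substrate, pH 7.4 phosphate buffer), samples were quenched with acetonitrile and centrifuged. Supernatant separated on a C18 column (15 min run, linear gradient 100% A to 100% B over 7 min) with LC-MS/MS ion trap detection.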

For `COc1cc(C(O)c2cccc(-c3cc4ccccc4[nH]3)c2)cc(OC)c1OC` (stereo unspecified), the Drug metabolism entry in data set [1], in data set [2], in data set [3], in data set [4] and in data set [5] was “metabolite_detected” each time. Moreover, the Retention_time in data set [6] is 10.5 min.
